Results from ChEMBL document CHEMBL5058577, “EUbOPEN Chemogenomics Library 2 (Multiplex)” (2022).

Tested on: Fibroblast
Test: Multiplex assay against human fibroblast
Format: toxicity, cell-based
How it was run: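 Hoechst33342, BioTracker Green Microtubule Cytoskeleton Dye, MitoTracker Red and Annexin V Alexa Fluor 680 were added to live cells at seeding, and imaging on a CQ1 microscope at 37°C and 5% CO2 followed compound addition. Gating by CellPathfinder machine learning separated cells into Hoechst high-intensity objects or normal cells, then normal cells into healthy, pyknosed or fragmented nuclei, then pyknosed cells into mitotic or apoptotic. Per cents of healthy-nucleus cells are reported for the tubulin, mitochondrial-mass and membrane-permeability phenotypes.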

[1] = 12 h, 1 µM, compound concentration 1 uM, replicate 1
[2] = 12 h, 1 µM, compound concentration 1 uM, replicate 2
[3] = 12 h, 10 µM, compound concentration 10 uM, replicate 1
[4] = 12 h, 10 µM, compound concentration 10 uM, replicate 2
[5] = 24 h, 1 µM, compound concentration 1 uM, replicate 1
[6] = 24 h, 1 µM, compound concentration 1 uM, replicate 2
[7] = 24 h, 10 µM, compound concentration 10 uM, replicate 1
[8] = 24 h, 10 µM, compound concentration 10 uM, replicate 2
[9] = 48 h, 1 µM, compound concentration 1 uM, replicate 1
[10] = 48 h, 1 µM, compound concentration 1 uM, replicate 2
[11] = 48 h, 10 µM, compound concentration 10 uM, replicate 1
[12] = 48 h, 10 µM, compound concentration 10 uM, replicate 2

CCCC(CCC)C(=O)O [VALPROIC ACID]
Population Apoptotic (%) [1]: 42% | Population Fragmented Nuclei (%) [1]: 13% | Population Healthy Nuclei (%) [1]: 65% | Population Hoechst High Intensity Objects (%) [1]: 3% | Population Membrane Permeable-Phenotype (%) [1]: 2% | Population Mitochondria Different-Phenotype (%) [1]: 2% | Population Mitotic Cells (%) [1]: 57% | Population Normal (%) [1]: 96% | Population Pyknosed Nuclei (%) [1]: 21% | Population Tubulin-Different-Phenotype (%) [1]: 27% | Population Apoptotic (%) [2]: 57% | Population Fragmented Nuclei (%) [2]: 20% | Population Healthy Nuclei (%) [2]: 47% | Population Hoechst High Intensity Objects (%) [2]: 8% | Population Membrane Permeable-Phenotype (%) [2]: 10% | Population Mitochondria Different-Phenotype (%) [2]: 14% | Population Mitotic Cells (%) [2]: 42% | Population Normal (%) [2]: 91% | Population Pyknosed Nuclei (%) [2]: 31% | Population Tubulin-Different-Phenotype (%) [2]: 49% | Population Apoptotic (%) [3]: 30% | Population Fragmented Nuclei (%) [3]: 29% | Population Healthy Nuclei (%) [3]: 60% | Population Hoechst High Intensity Objects (%) [3]: 4% | Population Membrane Permeable-Phenotype (%) [3]: 1% | Population Mitochondria Different-Phenotype (%) [3]: 3% | Population Mitotic Cells (%) [3]: 70% | Population Normal (%) [3]: 95% | Population Pyknosed Nuclei (%) [3]: 9% | Population Tubulin-Different-Phenotype (%) [3]: 16% | Population Apoptotic (%) [4]: 43% | Population Fragmented Nuclei (%) [4]: 16% | Population Healthy Nuclei (%) [4]: 53% | Population Hoechst High Intensity Objects (%) [4]: 2% | Population Membrane Permeable-Phenotype (%) [4]: 4% | Population Mitochondria Different-Phenotype (%) [4]: 8% | Population Mitotic Cells (%) [4]: 56% | Population Normal (%) [4]: 97% | Population Pyknosed Nuclei (%) [4]: 30% | Population Tubulin-Different-Phenotype (%) [4]: 41% | Population Apoptotic (%) [5]: 42% | Population Fragmented Nuclei (%) [5]: 11% | Population Healthy Nuclei (%) [5]: 69% | Population Hoechst High Intensity Objects (%) [5]: 5% | Population Membrane Permeable-Phenotype (%) [5]: 1% | Population Mitochondria Different-Phenotype (%) [5]: 2% | Population Mitotic Cells (%) [5]: 57% | Population Normal (%) [5]: 95% | Population Pyknosed Nuclei (%) [5]: 19% | Population Tubulin-Different-Phenotype (%) [5]: 22% | Population Apoptotic (%) [6]: 48% | Population Fragmented Nuclei (%) [6]: 22% | Population Healthy Nuclei (%) [6]: 53% | Population Hoechst High Intensity Objects (%) [6]: 7% | Population Membrane Permeable-Phenotype (%) [6]: 3% | Population Mitochondria Different-Phenotype (%) [6]: 7% | Population Mitotic Cells (%) [6]: 51% | Population Normal (%) [6]: 92% | Population Pyknosed Nuclei (%) [6]: 24% | Population Tubulin-Different-Phenotype (%) [6]: 54% | Population Apoptotic (%) [7]: 50% | Population Fragmented Nuclei (%) [7]: 27% | Population Healthy Nuclei (%) [7]: 66% | Population Hoechst High Intensity Objects (%) [7]: 6% | Population Membrane Permeable-Phenotype (%) [7]: 0% | Population Mitochondria Different-Phenotype (%) [7]: 1% | Population Mitotic Cells (%) [7]: 50% | Population Normal (%) [7]: 93% | Population Pyknosed Nuclei (%) [7]: 5% | Population Tubulin-Different-Phenotype (%) [7]: 21% | Population Apoptotic (%) [8]: 38% | Population Fragmented Nuclei (%) [8]: 30% | Population Healthy Nuclei (%) [8]: 46% | Population Hoechst High Intensity Objects (%) [8]: 3% | Population Membrane Permeable-Phenotype (%) [8]: 5% | Population Mitochondria Different-Phenotype (%) [8]: 4% | Population Mitotic Cells (%) [8]: 61% | Population Normal (%) [8]: 96% | Population Pyknosed Nuclei (%) [8]: 23% | Population Tubulin-Different-Phenotype (%) [8]: 41% | Population Apoptotic (%) [9]: 55% | Population Fragmented Nuclei (%) [9]: 18% | Population Healthy Nuclei (%) [9]: 66% | Population Hoechst High Intensity Objects (%) [9]: 7% | Population Membrane Permeable-Phenotype (%) [9]: 0% | Population Mitochondria Different-Phenotype (%) [9]: 1% | Population Mitotic Cells (%) [9]: 44% | Population Normal (%) [9]: 92% | Population Pyknosed Nuclei (%) [9]: 14% | Population Tubulin-Different-Phenotype (%) [9]: 19% | Population Apoptotic (%) [10]: 48% | Population Fragmented Nuclei (%) [10]: 36% | Population Healthy Nuclei (%) [10]: 44% | Population Membrane Permeable-Phenotype (%) [10]: 4% | Population Mitochondria Different-Phenotype (%) [10]: 7% | Population Mitotic Cells (%) [10]: 51% | Population Pyknosed Nuclei (%) [10]: 19% | Population Tubulin-Different-Phenotype (%) [10]: 55% | Population Apoptotic (%) [11]: 60% | Population Fragmented Nuclei (%) [11]: 30% | Population Healthy Nuclei (%) [11]: 60% | Population Hoechst High Intensity Objects (%) [11]: 1% | Population Membrane Permeable-Phenotype (%) [11]: 0% | Population Mitochondria Different-Phenotype (%) [11]: 1% | Population Mitotic Cells (%) [11]: 40% | Population Normal (%) [11]: 98% | Population Pyknosed Nuclei (%) [11]: 8% | Population Tubulin-Different-Phenotype (%) [11]: 18% | Population Fragmented Nuclei (%) [12]: 33% | Population Healthy Nuclei (%) [12]: 51% | Population Hoechst High Intensity Objects (%) [12]: 5% | Population Membrane Permeable-Phenotype (%) [12]: 6% | Population Mitochondria Different-Phenotype (%) [12]: 5% | Population Mitotic Cells (%) [12]: 39% | Population Normal (%) [12]: 94% | Population Pyknosed Nuclei (%) [12]: 15% | Population Tubulin-Different-Phenotype (%) [12]: 46%
